{"source": "ChEMBL document CHEMBL4017489", "about": "“Design, Synthesis, and Evaluation of New Selective NM23-H2 Binders as c-MYC Transcription Inhibitors via Disruption of the NM23-H2/G-Quadruplex Interaction” (J Med Chem, 2017)", "key": {"[1]": {"test": "Anticlonogenic activity against mouse primary mesangial cells at 0.03125 to 0.5 uM after 14 days by crystal violet staining based assay", "assay_type": "ADME", "conditions": "primary mesangial cell, 336 h", "summary_of_the_method": "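Colony formation: SiHa cells and primary cultured mouse mesangial cells exposed to 0.5, 0.25, 0.125, 0.0625 and 0.03125 μM for 14 days, DMSO as negative control; three repeats.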"}, "[2]": {"test": "Binding affinity to 5'-FAM/3'-TAMRA labeled Pu22 c-myc G-quadruplex DNA (unknown origin) assessed as increase in melting temperature at 1 uM by FRET assay"}, "SiHa [3]": {"test_system": "SiHa", "test": "Induction of apoptosis in human SiHa cells assessed as increase in cleaved caspase-3 level after 48 hrs by Western blot analysis", "assay_type": "functional, cell-based", "summary_of_the_method": "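SiHa cells treated with 0, 0.5, 1.0 or 2.0 μM for 48 h and lysed for total protein. Caspase-3, cleaved caspase-3, PARP and cleaved PARP detected by Western blot (30 μg protein, 10% SDS-PAGE, HRP chemiluminescence). Bands quantified by densitometry; at least three experiments.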"}, "SiHa [4]": {"test_system": "SiHa", "test": "Induction of apoptosis in human SiHa cells assessed as late apoptotic cells at 0.5 uM after 48 hrs by Annexin V-FITC/propidium iodide based flow cytometric analysis (reference value: 0.7 %)", "assay_type": "functional"}, "SiHa [5]": {"test_system": "SiHa", "test": "Cell cycle arrest in human SiHa cells assessed as accumulation at sub-G1 phase at 2 uM after 48 hrs by propidium iodide staining based flow cytometry relative to control", "assay_type": "functional", "summary_of_the_method": "(§1)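 SiHa cells (2.0 × 10^5 per well) plated 24 h, then exposed to 2 μM compound or left untreated for 3, 6, 9, 12, 24, 36 or 48 h. Cells washed in PBS, fixed overnight in ice-cold 70% ethanol, treated with 20 μg/mL RNase A for 30 min at 37 °C, stained with PI, and read by flow cytometry at 488 nm. Phase percentages compared with untreated control; at least three experiments.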"}, "[6]": {"biological_target": "Nucleoside diphosphate kinase B (Homo sapiens, UniProt P22392, D54A)", "sequence (P22392 whole entry D54A)": "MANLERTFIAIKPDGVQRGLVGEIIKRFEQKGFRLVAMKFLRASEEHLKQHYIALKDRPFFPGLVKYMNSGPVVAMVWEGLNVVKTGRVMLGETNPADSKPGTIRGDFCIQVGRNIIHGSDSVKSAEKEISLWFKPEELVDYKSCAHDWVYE", "test": "Binding affinity to N-terminal NT-647-NHS labeled NM23-H2 D54A mutant (unknown origin) after 30 mins by MST analysis"}, "[7]": {"biological_target": "T1, Nucleoside diphosphate kinase B (Homo sapiens, UniProt P22392)", "T1 sequence (P22392 whole entry)": "as the sequence (P22392 whole entry D54A) above, with A54D counted along it", "test": "Binding affinity to NM23-H2 (unknown origin) assessed as reduction in protein interaction with Pu22 c-myc G-quadruplex DNA after 1 hr by EMSA"}, "[8]": {"test": "Binding affinity to Htg21 telomeric G-quadruplex DNA (unknown origin) at 40 uM after 30 mins by SPR analysis"}, "[9]": {"test": "Antiproliferative activity against mouse primary mesangial cells at 0.5 to 2 uM up to 100 hrs by real-time cellular activity assay", "assay_type": "cell-based", "conditions": "primary mesangial cell", "summary_of_the_method": "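Impedance-based real-time cell analysis at 37 °C, 5% CO2: 100 μL of 20 000 cells/mL added over medium background, settled 20 min, dosed after 24 h; read every 2 min for 2 h, then every 15 min to end; three repeats.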"}, "SiHa [10]": {"test_system": "SiHa", "test": "Cell cycle arrest in human SiHa cells assessed as accumulation at sub-G1 phase at 2 uM after 24 hrs by propidium iodide staining based flow cytometry relative to control", "assay_type": "functional", "summary_of_the_method": "as §1"}, "[11]": {"test": "Cell cycle arrest in mouse primary mesangial cells at 2 uM after 9 to 48 hrs by propidium iodide staining based flow cytometry method"}, "SiHa [12]": {"test_system": "SiHa", "test": "Cell cycle arrest in human SiHa cells assessed as accumulation at S phase at 2 uM after 24 hrs by propidium iodide staining based flow cytometry (reference value: 13 %)", "assay_type": "functional", "summary_of_the_method": "as §1"}, "SiHa [13]": {"test_system": "SiHa", "test": "Cell cycle arrest in human SiHa cells assessed as accumulation at S phase at 2 uM after 36 hrs by propidium iodide staining based flow cytometry (reference value: 13 %)", "assay_type": "functional", "summary_of_the_method": "as §1"}, "[14]": {"biological_target": "T1, Nucleoside diphosphate kinase B", "test": "Binding affinity to NM23-H2 (unknown origin) by SPR analysis"}, "SiHa [15]": {"test_system": "SiHa", "test": "Cell cycle arrest in human SiHa cells assessed as accumulation at sub-G1 phase at 2 uM after 36 hrs by propidium iodide staining based flow cytometry relative to control", "assay_type": "functional", "summary_of_the_method": "as §1"}, "SiHa [16]": {"test_system": "SiHa", "test": "Induction of apoptosis in human SiHa cells assessed as early apoptotic cells at 0.5 uM after 48 hrs by Annexin V-FITC/propidium iodide based flow cytometric analysis (reference value: 1.4 %)", "assay_type": "functional"}, "SiHa [17]": {"test_system": "SiHa", "test": "Cell cycle arrest in human SiHa cells assessed as accumulation at G0/G1 phase at 2 uM after 6 hrs by propidium iodide staining based flow cytometry (reference value: 48 %)", "assay_type": "functional", "summary_of_the_method": "(§2)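 SiHa cells plated 24 h, treated at 2 μM for 3–48 h; fixed in ice-cold 70% ethanol overnight, RNase A 20 μg/mL 37 °C 30 min, PI-stained, flow cytometry at 488 nm; phase percentages quantified; at least three experiments.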"}, "SiHa [18]": {"test_system": "SiHa", "test": "Cell cycle arrest in human SiHa cells assessed as accumulation at G2/M phase at 2 uM after 3 hrs by propidium iodide staining based flow cytometry (reference value: 39%)", "assay_type": "functional", "summary_of_the_method": "as §2"}, "SiHa [19]": {"test_system": "SiHa", "test": "Cell cycle arrest in human SiHa cells assessed as accumulation at G0/G1 phase at 2 uM after 24 hrs by propidium iodide staining based flow cytometry (reference value: 48 %)", "assay_type": "functional", "summary_of_the_method": "as §2"}, "SiHa [20]": {"test_system": "SiHa", "test": "Cell cycle arrest in human SiHa cells assessed as accumulation at S phase at 2 uM after 9 hrs by propidium iodide staining based flow cytometry (reference value: 13 %)", "assay_type": "functional", "summary_of_the_method": "as §1"}, "SiHa [21]": {"test_system": "SiHa", "test": "Cell cycle arrest in human SiHa cells assessed as accumulation at sub-G1 phase at 2 uM after 12 hrs by propidium iodide staining based flow cytometry relative to control", "assay_type": "functional", "summary_of_the_method": "as §1"}, "SiHa [22]": {"test_system": "SiHa", "test": "Effect on NM23-H2 mRNA level in human SiHa cells up to 2 uM after 9 hrs by RT-PCR analysis", "assay_type": "functional, cell-based", "summary_of_the_method": "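SiHa cells treated with 0, 0.5, 1.0 or 2.0 μM for 9 h. TRIzol RNA (1.5 μg) reverse-transcribed with M-MLV and oligo(dT) for 1 h at 42 °C. Semiquantitative PCR run for 30 cycles (58 °C annealing) and products resolved on 1.5% agarose. Band intensity normalized to β-actin, with untreated sample set at 100%; three repeats.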"}, "SiHa [23]": {"test_system": "SiHa", "test": "Cell cycle arrest in human SiHa cells assessed as accumulation at G0/G1 phase at 2 uM after 36 hrs by propidium iodide staining based flow cytometry (reference value: 48 %)", "assay_type": "functional", "summary_of_the_method": "as §2"}, "SiHa [24]": {"test_system": "SiHa", "test": "Cell cycle arrest in human SiHa cells assessed as accumulation at S phase at 2 uM after 6 hrs by propidium iodide staining based flow cytometry (reference value: 13 %)", "assay_type": "functional", "summary_of_the_method": "as §1"}, "[25]": {"test_system": "Nucleoside diphosphate kinase B (Homo sapiens), P22392 [F60A]", "sequence (P22392 whole entry F60A)": "as the sequence (P22392 whole entry D54A) above, with A54D, F60A counted along it", "test": "Binding affinity to NM23-H2 F60A mutant (unknown origin) up to 50 uM by SPR analysis"}, "SiHa [26]": {"test_system": "SiHa", "test": "Induction of apoptosis in human SiHa cells assessed as early apoptotic cells at 1 uM after 48 hrs by Annexin V-FITC/propidium iodide based flow cytometric analysis (reference value: 1.4 %)", "assay_type": "functional"}, "SiHa [27]": {"test_system": "SiHa", "test": "Cell cycle arrest in human SiHa cells assessed as accumulation at G0/G1 phase at 2 uM after 12 hrs by propidium iodide staining based flow cytometry (reference value: 48 %)", "assay_type": "functional", "summary_of_the_method": "as §2"}}, "note": "The source made the active and inactive calls. The calls are words filed in the database; no cut-off is given here."}
{"smiles": "CN(C)CCCNc1cc2nc3n(c(=O)c2cc1F)CC/C3=C\\c1ccc(OCc2ccccc2)cc1O", "values": [{"measurement": "Activity", "setting": "[1]", "result": "Non-Toxic"}, {"measurement": "Activity", "setting": "[2]", "result": "inactive"}, {"measurement": "Activity", "setting": "SiHa [3]", "result": "Dose-dependent effect"}, {"measurement": "Activity", "setting": "SiHa [4]", "result": 5.1, "unit": "%"}, {"measurement": "Activity", "setting": "SiHa [5]", "result": 100, "unit": "%"}, {"measurement": "Kd", "setting": "[6]", "result": 4.6, "unit": "µM"}, {"measurement": "Activity", "setting": "[7]", "result": "Dose-dependent effect"}, {"measurement": "Activity", "setting": "[8]", "result": "inactive"}, {"measurement": "Activity", "setting": "[9]", "result": "Non-Toxic"}, {"measurement": "Activity", "setting": "SiHa [10]", "result": 64, "unit": "%"}, {"measurement": "Activity", "setting": "[11]", "result": "Non-Toxic"}, {"measurement": "Activity", "setting": "SiHa [12]", "result": 6, "unit": "%"}, {"measurement": "Activity", "setting": "SiHa [13]", "result": 0, "unit": "%"}, {"measurement": "Kd", "setting": "[14]", "result": 3.1, "unit": "µM"}, {"measurement": "Activity", "setting": "SiHa [15]", "result": 99, "unit": "%"}, {"measurement": "Activity", "setting": "SiHa [16]", "result": 11.8, "unit": "%"}, {"measurement": "Activity", "setting": "SiHa [17]", "result": 62, "unit": "%"}, {"measurement": "Activity", "setting": "SiHa [18]", "result": 38, "unit": "%"}, {"measurement": "Activity", "setting": "SiHa [19]", "result": 22, "unit": "%"}, {"measurement": "Activity", "setting": "SiHa [20]", "result": 12, "unit": "%"}, {"measurement": "Activity", "setting": "SiHa [21]", "result": 8, "unit": "%"}, {"measurement": "Activity", "setting": "SiHa [22]", "result": "inactive"}, {"measurement": "Activity", "setting": "SiHa [23]", "result": 1, "unit": "%"}, {"measurement": "Activity", "setting": "SiHa [24]", "result": 12, "unit": "%"}, {"measurement": "Activity", "setting": "[25]", "result": "inactive"}, {"measurement": "Activity", "setting": "SiHa [26]", "result": 80.7, "unit": "%"}, {"measurement": "Activity", "setting": "SiHa [27]", "result": 54, "unit": "%"}]}
